In ChEMBL document CHEMBL5058577, “EUbOPEN Chemogenomics Library 2 (Multiplex)” (2022):

System: U2OS
Test: Multiplex assay against U2OS
Type: toxicity, cell-based
Details: human
Outline: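 Phenotypes for tubulin, mitochondrial mass and membrane permeability are expressed as per cents of healthy-nucleus cells. Cells were stained live at seeding with Hoechst33342, BioTracker Green Microtubule Cytoskeleton Dye, MitoTracker Red and Annexin V Alexa Fluor 680, then imaged after compound addition on a CQ1 microscope at 37°C and 5% CO2. Machine-learning gating in CellPathfinder separated Hoechst high-intensity objects from normal cells, divided normal cells by nuclear state (healthy, pyknosed, fragmented) and divided pyknosed cells into mitotic or apoptotic.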

[1] = 12 h, 1 µM, compound concentration 1 uM, replicate 1
[2] = 12 h, 1 µM, compound concentration 1 uM, replicate 2
[3] = 12 h, 10 µM, compound concentration 10 uM, replicate 1
[4] = 12 h, 10 µM, compound concentration 10 uM, replicate 2
[5] = 24 h, 1 µM, compound concentration 1 uM, replicate 1
[6] = 24 h, 1 µM, compound concentration 1 uM, replicate 2
[7] = 24 h, 10 µM, compound concentration 10 uM, replicate 1
[8] = 24 h, 10 µM, compound concentration 10 uM, replicate 2
[9] = 48 h, 1 µM, compound concentration 1 uM, replicate 1
[10] = 48 h, 1 µM, compound concentration 1 uM, replicate 2
[11] = 48 h, 10 µM, compound concentration 10 uM, replicate 1
[12] = 48 h, 10 µM, compound concentration 10 uM, replicate 2

## N#Cc1cc(F)cc(-c2nc(-c3ccc(F)cn3)no2)c1
[1]
  Population Apoptotic (%): 55%
  Population Fragmented Nuclei (%): 24%
  Population Healthy Nuclei (%): 65%
  Population Hoechst High Intensity Objects (%): 1%
  Population Membrane Permeable-Phenotype (%): 5%
  Population Mitochondria Different-Phenotype (%): 0%
  Population Mitotic Cells (%): 44%
  Population Normal (%): 98%
  Population Pyknosed Nuclei (%): 10%
  Population Tubulin-Different-Phenotype (%): 3%
  Total Cell Count: 178
[2]
  Population Apoptotic (%): 100%
  Population Fragmented Nuclei (%): 17%
  Population Healthy Nuclei (%): 79%
  Population Hoechst High Intensity Objects (%): 0%
  Population Membrane Permeable-Phenotype (%): 6%
  Population Mitochondria Different-Phenotype (%): 5%
  Population Mitotic Cells (%): 0%
  Population Normal (%): 99%
  Population Pyknosed Nuclei (%): 4%
  Population Tubulin-Different-Phenotype (%): 2%
  Total Cell Count: 101
[3]
  Population Apoptotic (%): 76%
  Population Fragmented Nuclei (%): 33%
  Population Healthy Nuclei (%): 59%
  Population Hoechst High Intensity Objects (%): 1%
  Population Membrane Permeable-Phenotype (%): 8%
  Population Mitochondria Different-Phenotype (%): 2%
  Population Mitotic Cells (%): 23%
  Population Normal (%): 98%
  Population Pyknosed Nuclei (%): 6%
  Population Tubulin-Different-Phenotype (%): 2%
  Total Cell Count: 196
[4]
  Population Apoptotic (%): 88%
  Population Fragmented Nuclei (%): 12%
  Population Healthy Nuclei (%): 81%
  Population Membrane Permeable-Phenotype (%): 7%
  Population Mitochondria Different-Phenotype (%): 4%
  Population Mitotic Cells (%): 11%
  Population Tubulin-Different-Phenotype (%): 1%
  Total Cell Count: 151
[5]
  Population Apoptotic (%): 90%
  Population Fragmented Nuclei (%): 22%
  Population Healthy Nuclei (%): 66%
  Population Hoechst High Intensity Objects (%): 4%
  Population Membrane Permeable-Phenotype (%): 8%
  Population Mitochondria Different-Phenotype (%): 0%
  Population Mitotic Cells (%): 9%
  Population Normal (%): 95%
  Population Pyknosed Nuclei (%): 11%
  Population Tubulin-Different-Phenotype (%): 4%
  Total Cell Count: 197
[6]
  Population Fragmented Nuclei (%): 8%
  Population Healthy Nuclei (%): 84%
  Population Hoechst High Intensity Objects (%): 0%
  Population Membrane Permeable-Phenotype (%): 2%
  Population Mitochondria Different-Phenotype (%): 3%
  Population Mitotic Cells (%): 10%
  Population Normal (%): 99%
  Population Pyknosed Nuclei (%): 8%
  Population Tubulin-Different-Phenotype (%): 2%
  Total Cell Count: 126
[7]
  Population Apoptotic (%): 93%
  Population Fragmented Nuclei (%): 32%
  Population Healthy Nuclei (%): 60%
  Population Hoechst High Intensity Objects (%): 1%
  Population Membrane Permeable-Phenotype (%): 7%
  Population Mitochondria Different-Phenotype (%): 0%
  Population Mitotic Cells (%): 6%
  Population Normal (%): 98%
  Population Pyknosed Nuclei (%): 7%
  Population Tubulin-Different-Phenotype (%): 2%
  Total Cell Count: 230
[8]
  Population Apoptotic (%): 88%
  Population Fragmented Nuclei (%): 9%
  Population Healthy Nuclei (%): 85%
  Population Hoechst High Intensity Objects (%): 0%
  Population Membrane Permeable-Phenotype (%): 5%
  Population Mitochondria Different-Phenotype (%): 1%
  Population Mitotic Cells (%): 11%
  Population Normal (%): 99%
  Population Pyknosed Nuclei (%): 4%
  Population Tubulin-Different-Phenotype (%): 1%
  Total Cell Count: 216
[9]
  Population Apoptotic (%): 96%
  Population Fragmented Nuclei (%): 18%
  Population Healthy Nuclei (%): 71%
  Population Hoechst High Intensity Objects (%): 1%
  Population Membrane Permeable-Phenotype (%): 4%
  Population Mitochondria Different-Phenotype (%): 0%
  Population Mitotic Cells (%): 3%
  Population Normal (%): 98%
  Population Pyknosed Nuclei (%): 9%
  Population Tubulin-Different-Phenotype (%): 2%
  Total Cell Count: 290
[10]
  Population Apoptotic (%): 100%
  Population Fragmented Nuclei (%): 15%
  Population Healthy Nuclei (%): 79%
  Population Mitochondria Different-Phenotype (%): 3%
  Population Mitotic Cells (%): 0%
  Population Pyknosed Nuclei (%): 5%
  Population Tubulin-Different-Phenotype (%): 1%
  Total Cell Count: 199
[11]
  Population Apoptotic (%): 85%
  Population Fragmented Nuclei (%): 30%
  Population Healthy Nuclei (%): 62%
  Population Hoechst High Intensity Objects (%): 1%
  Population Membrane Permeable-Phenotype (%): 6%
  Population Mitochondria Different-Phenotype (%): 2%
  Population Mitotic Cells (%): 14%
  Population Normal (%): 98%
  Population Pyknosed Nuclei (%): 7%
  Population Tubulin-Different-Phenotype (%): 3%
  Total Cell Count: 282
[12]
  Population Apoptotic (%): 94%
  Population Fragmented Nuclei (%): 10%
  Population Healthy Nuclei (%): 84%
  Population Membrane Permeable-Phenotype (%): 4%
  Population Mitotic Cells (%): 5%
  Population Pyknosed Nuclei (%): 5%
  Population Tubulin-Different-Phenotype (%): 2%
  Total Cell Count: 344
